Measurements published in the RNAGym collection of RNA variant scans (doi:10.1126/science.aae0568).
This sample holds only a part of the variants without activity.

B1: tRNA (parent)
chain: GUUCCGUUGGCGUAAUGGUAACGCGUCUCCCUCCUAAGGAGAAGACUGCGGGUUCGAGUCCCGUACGGAACG

Variants of: B1
Assay: yeast fitness relative to wild type (ratio to wild type); higher = fitter; tRNA-Arg(CCU), competitive growth, 37 C, YPD
Method in brief: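 Changes in genotype frequencies gave Darwinian fitness relative to wild type. Frequencies were read by 100-nucleotide paired-end sequencing of gene amplicons before and after pooled Saccharomyces cerevisiae strains, carrying tRNA-Arg(CCU) gene variants at the native locus, were competed in YPD at 37°C for 24 hours in six replicates. A genotype was kept only with ≥ 100 starting reads, and estimates < 0.5 were set to 0.5.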
Work on A20U C29U G41C G44A A57U yielded a yeast fitness of 0.805. A21U C46U gave a yeast fitness of 0.86. Work on C11U A20U C30A G38A G51A U54A yielded a yeast fitness of no more than 0.5. For C11G A20U C30G C34A A43C A69C, the yeast fitness was 0.76. Variant C5A G18C G50C C60G A70G has a yeast fitness of no more than 0.5. Work on C24U C34U A69C yielded a yeast fitness of 0.502. In the case of G12C U16A C24G G58C, the yeast fitness is reported as 0.567. Variant G23A A45G has a yeast fitness of 0.645. Work on A20G C31U A36U yielded a yeast fitness of 0.53. With A21G G23A C31U A45C C60A C66U the yeast fitness was no more than 0.5. Variant C4A C29U A65G has a yeast fitness of no more than 0.5. In the case of G9C A14U A69G, the yeast fitness is reported as no more than 0.5. For U2C A15U C34A G39C A40C G56C C61G C62G G68C, the yeast fitness was no more than 0.5. Work on U59C U64C yielded a yeast fitness of 0.92. In the case of C5A A14G G17C C29A C33G C34U A36U, the yeast fitness is reported as 0.648. For C31A G56A, the yeast fitness was 0.805. In the case of C5U C60G, the yeast fitness is reported as 0.627. In the case of G25C U28A C33A, the yeast fitness is reported as 0.539. Variant U8G U19A C22A C66U has a yeast fitness of no more than 0.5. G10C U26A A43G C60U C62U A70C showed a yeast fitness of no more than 0.5. A45U C46G A70U gave a yeast fitness of no more than 0.5. In the case of A42C G51A A65U G68A, the yeast fitness is reported as no more than 0.5. Work on C5A A57G yielded a yeast fitness of 0.767. Work on C11G A21U G51C yielded a yeast fitness of no more than 0.5. U26G G56A G67A showed a yeast fitness of 0.529. In the case of C5U C49U A65C, the yeast fitness is reported as 0.745. Work on C31A A65U C66A yielded a yeast fitness of no more than 0.5. In the case of U8A C11U A21C A69C, the yeast fitness is reported as no more than 0.5. For C29A G52C G68A, the yeast fitness was no more than 0.5. Work on G23C C60U yielded a yeast fitness of no more than 0.5. A15U C66U A70U gave a yeast fitness of 0.604. In the case of C4U A14G A36G C60G C61A, the yeast fitness is reported as no more than 0.5. For C34U U47A, the yeast fitness was 0.621. U8A C11G G56A showed a yeast fitness of 0.583. With U3A C11U C55G C60G the yeast fitness was no more than 0.5. For A21G A42U C49U G67A, the yeast fitness was no more than 0.5. U2C A15G showed a yeast fitness of 0.91. Variant U2A A70C has a yeast fitness of 1. In the case of G10A A14G, the yeast fitness is reported as 0.671. U16C C31G C34A gave a yeast fitness of 0.678. For G10A A43G G50A, the yeast fitness was 0.573. A21G U59A gave a yeast fitness of 0.835. In the case of C29G U35G C62U A69U, the yeast fitness is reported as no more than 0.5. In the case of U8G G38A A69U, the yeast fitness is reported as 0.507. In the case of G68A A69U, the yeast fitness is reported as 0.791. With G9A G39A the yeast fitness was 0.999. Work on U13C A36C G67U yielded a yeast fitness of 0.637. With C34A G44A C46U G68A the yeast fitness was 0.56. C4U A20C U47A A65U showed a yeast fitness of no more than 0.5. In the case of C33U C62U, the yeast fitness is reported as 0.717. With C11A G18A C31U the yeast fitness was 0.535. With C55A C62U the yeast fitness was 0.685. C22U C46A C66U showed a yeast fitness of no more than 0.5. G51A A65U showed a yeast fitness of 0.66. U32C A45G gave a yeast fitness of 0.91. Variant G23C C31G G38C has a yeast fitness of no more than 0.5. Variant G18C G41C G44C C55A has a yeast fitness of no more than 0.5. A14U A40U G58C gave a yeast fitness of 0.547. Work on A14U C33A A69G yielded a yeast fitness of 0.742. With C22U G63C the yeast fitness was 0.67. For U2G C22U C24G A37U, the yeast fitness was no more than 0.5. In the case of U2A A21C C24A C33A G48C, the yeast fitness is reported as no more than 0.5. G17C C60G gave a yeast fitness of no more than 0.5. Variant A15U C31G U53A C55U A57C C60G G67C has a yeast fitness of 0.546. Work on C55U A65C yielded a yeast fitness of 0.754. With U16A A20C C22U C33U A42G the yeast fitness was no more than 0.5. Variant U26C G67A has a yeast fitness of 0.762. For C5G C24G A45C A70U, the yeast fitness was no more than 0.5. Variant A21U U54A has a yeast fitness of 0.533. In the case of U2A A43G, the yeast fitness is reported as 0.988. C5U G25C C27G gave a yeast fitness of no more than 0.5. G9A C29G C66U showed a yeast fitness of no more than 0.5. With C29U C49G the yeast fitness was 0.739. For G17A A21C C27U C33A A37C, the yeast fitness was 0.566. In the case of C29U A37C A40G A42U, the yeast fitness is reported as no more than 0.5. C29A G39C gave a yeast fitness of 0.817. For A14C G48A G58A, the yeast fitness was 1.04. C22U A40U C61A G68A gave a yeast fitness of no more than 0.5. U26G G41A gave a yeast fitness of 0.794. G25C C30U gave a yeast fitness of 0.669. Work on U2A G10C yielded a yeast fitness of 0.673. For G50A C62U G63A, the yeast fitness was no more than 0.5. With C5A C46A G56C A70G the yeast fitness was no more than 0.5. C5G U13A gave a yeast fitness of 0.906. In the case of A20U C30U G39C A45G G68A A69C, the yeast fitness is reported as no more than 0.5. For C30A A42G G50A C62U, the yeast fitness was no more than 0.5. In the case of C27G C46U C62U G68C, the yeast fitness is reported as no more than 0.5. U28C C34G A40G A43G C46G G52A C55U C66U gave a yeast fitness of 0.547. C22G C34G showed a yeast fitness of 0.612. G17A G50A showed a yeast fitness of 0.833. Work on G10C A15G U35A G44A A69U yielded a yeast fitness of no more than 0.5. Variant C4U A20C C29U has a yeast fitness of 0.715. In the case of C5G U13C C31A A43G G50C, the yeast fitness is reported as no more than 0.5. With A21U A40G G67A the yeast fitness was 0.553. Work on C4U G9A C24G C29G G67A yielded a yeast fitness of no more than 0.5. In the case of A36G A57G C62A, the yeast fitness is reported as 0.549. In the case of C11U A20U C24U C29A A70G, the yeast fitness is reported as no more than 0.5. Variant C30U A40C G63C U64C has a yeast fitness of no more than 0.5. G9A U13A U19C C30U C61A gave a yeast fitness of no more than 0.5. Variant G58U has a yeast fitness of 1.04. Work on G52A U59A A69C yielded a yeast fitness of 0.571. In the case of A15C C46U C60U, the yeast fitness is reported as 0.58. U7A G10A A20C C29A G63A A70C gave a yeast fitness of no more than 0.5. Work on C5G A15G A36G A43G G56A yielded a yeast fitness of no more than 0.5. With C30A U47C C66U A70U the yeast fitness was no more than 0.5. Work on C5G G9A A43G G48C A69C yielded a yeast fitness of no more than 0.5. Work on C4G C22U G38C yielded a yeast fitness of no more than 0.5. C24G U53G C60A gave a yeast fitness of no more than 0.5. For C5U C30U A37G, the yeast fitness was 0.64. In the case of C5G U16A A57U, the yeast fitness is reported as no more than 0.5. With A14C C27U A43C the yeast fitness was no more than 0.5. In the case of A42G G67C A70C, the yeast fitness is reported as no more than 0.5. C5G C61U showed a yeast fitness of 0.736. With U8C A42G the yeast fitness was 0.995. Variant C5U U13G C33A A37C G52C has a yeast fitness of no more than 0.5. Work on U8C U32C G48A yielded a yeast fitness of 0.591. Variant C11G C30G C33A A57C C61A has a yeast fitness of 0.583. Variant A57U A65C has a yeast fitness of 0.865. For A40C C49A G51C U59A, the yeast fitness was no more than 0.5. A21U C34G G68A showed a yeast fitness of no more than 0.5. With G23C U32A A69C the yeast fitness was no more than 0.5. In the case of A14U C29U C55U, the yeast fitness is reported as no more than 0.5. Work on C4G A14C G50C C62G yielded a yeast fitness of no more than 0.5. Variant U13G G44C has a yeast fitness of 0.774. With A15G C33U A65U the yeast fitness was 0.543. With C31G C34U C55U G58A C61U the yeast fitness was 0.586. In the case of C11G C27U, the yeast fitness is reported as 0.706. With A37C G41A A70C the yeast fitness was no more than 0.5. With U16C C31A G56A A65G C66A G68C the yeast fitness was no more than 0.5. C27A C30A A43C C62G gave a yeast fitness of no more than 0.5. With U13A G41A U64C A70G the yeast fitness was no more than 0.5. With G6C C33G A40U C46U C49G A65G the yeast fitness was 0.624. G6A G17A U19A C31G U53C U54A gave a yeast fitness of no more than 0.5. In the case of A43G C55G, the yeast fitness is reported as 0.684. Variant C11A C29G U54A has a yeast fitness of 0.69. With G6C U28C C46U A69G the yeast fitness was no more than 0.5. C22U C31U C60G A70G gave a yeast fitness of no more than 0.5. Work on C4G C33U A43C yielded a yeast fitness of no more than 0.5. For C30A C46G G56A, the yeast fitness was 0.74. Variant C4A A14G G23C A65G has a yeast fitness of no more than 0.5. In the case of C24U U35A A40G, the yeast fitness is reported as 0.576. Work on C49U G67U A69C yielded a yeast fitness of 0.542. In the case of G6C U53G, the yeast fitness is reported as 0.519. U7G C27G U28G G39C A42G gave a yeast fitness of no more than 0.5. Work on G9A C24A U59A G67A yielded a yeast fitness of no more than 0.5. C27G C29A C33A A43C showed a yeast fitness of 0.574. For C27G C30G C33G A37C G52C, the yeast fitness was no more than 0.5. Work on C4U A15C G51A yielded a yeast fitness of no more than 0.5. Variant C11U C27A C46A A70U has a yeast fitness of no more than 0.5. In the case of G25A G50A G63C, the yeast fitness is reported as 0.641. For U13A A43U, the yeast fitness was 0.855. G17C C34U C61U G67A gave a yeast fitness of no more than 0.5. Variant C27G C34G U54A A70U has a yeast fitness of no more than 0.5. With C49G U54G the yeast fitness was 0.625. C24G C30G U59G gave a yeast fitness of 0.64. In the case of U13A G17C C31A, the yeast fitness is reported as 0.623. Variant U7C C11U U32C G39C G67C has a yeast fitness of no more than 0.5. For U32C C55U A57G, the yeast fitness was 0.555. C5G G9C A21G gave a yeast fitness of 0.531. With U2G G12C A20U C33U A37U A57U the yeast fitness was no more than 0.5. U7A A14U C31G gave a yeast fitness of no more than 0.5. C27G G39A C66U G68C gave a yeast fitness of 0.575. Work on U28G A37G G50C yielded a yeast fitness of 0.528. C5U A15U C30G C33G A40G A42G A43U U54G showed a yeast fitness of no more than 0.5. In the case of G38C U54A, the yeast fitness is reported as 0.615. U13C A21G A42U A57U C62U showed a yeast fitness of no more than 0.5. With A20U A36G G38A A40U the yeast fitness was 0.501.
